The source made the active and inactive calls. The rule behind the calls is not given here.
Key:
Mus musculus [1] = test: Emetogenic potential in surrogate emesis CD1 mouse model assessed as effect on xyclacine/ketamine-induced loss of righting reflex at 1 mg/kg, sc; details: in vivo
[2] = target: cGMP-inhibited 3',5'-cyclic phosphodiesterase 3A (Homo sapiens) (UniProt Q14432); test: Inhibition of human recombinant PDE3A assessed as inhibition of hydrolysis of [3H]cAMP at 10 uM after 20 mins by scintillation proximity assay
Chain of cGMP-inhibited 3',5'-cyclic phosphodiesterase 3A (Homo sapiens) (Q14432 whole entry): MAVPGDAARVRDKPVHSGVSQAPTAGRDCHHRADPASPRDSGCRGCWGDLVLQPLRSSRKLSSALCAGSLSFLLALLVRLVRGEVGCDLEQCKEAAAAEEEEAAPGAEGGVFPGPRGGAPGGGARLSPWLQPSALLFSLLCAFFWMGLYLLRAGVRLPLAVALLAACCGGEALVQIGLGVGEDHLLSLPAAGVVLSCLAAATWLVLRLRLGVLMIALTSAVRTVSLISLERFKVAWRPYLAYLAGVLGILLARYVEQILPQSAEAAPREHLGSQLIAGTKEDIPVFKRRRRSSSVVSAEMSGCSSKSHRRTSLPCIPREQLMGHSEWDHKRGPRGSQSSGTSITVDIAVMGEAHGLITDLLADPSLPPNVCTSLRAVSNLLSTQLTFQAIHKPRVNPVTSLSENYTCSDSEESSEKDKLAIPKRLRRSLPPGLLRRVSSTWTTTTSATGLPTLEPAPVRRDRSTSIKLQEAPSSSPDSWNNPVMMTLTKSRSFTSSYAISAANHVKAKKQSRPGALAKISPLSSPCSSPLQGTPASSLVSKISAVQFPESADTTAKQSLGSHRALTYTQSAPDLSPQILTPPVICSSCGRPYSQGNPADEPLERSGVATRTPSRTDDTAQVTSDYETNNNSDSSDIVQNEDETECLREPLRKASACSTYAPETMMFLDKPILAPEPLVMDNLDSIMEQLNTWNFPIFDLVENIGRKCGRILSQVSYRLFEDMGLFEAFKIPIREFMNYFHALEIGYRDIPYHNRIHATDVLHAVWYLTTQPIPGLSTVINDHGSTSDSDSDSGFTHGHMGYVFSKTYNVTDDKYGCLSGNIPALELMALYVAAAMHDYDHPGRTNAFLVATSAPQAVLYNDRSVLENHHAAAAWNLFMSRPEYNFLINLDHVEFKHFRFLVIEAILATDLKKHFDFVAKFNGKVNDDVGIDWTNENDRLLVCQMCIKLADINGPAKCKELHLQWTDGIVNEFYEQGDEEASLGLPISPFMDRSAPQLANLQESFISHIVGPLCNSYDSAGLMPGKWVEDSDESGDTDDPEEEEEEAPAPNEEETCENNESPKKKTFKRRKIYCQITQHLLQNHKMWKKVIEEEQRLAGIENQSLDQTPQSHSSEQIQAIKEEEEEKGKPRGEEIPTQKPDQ
In short: (§1)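 Scintillation proximity assay with human recombinant enzyme: PDE7A1 0.02 U, PDE3A 0.02 U, PDE7B 0.5 U, PDE8A 0.5 U. Enzyme incubated with 5 nCi [3H]cAMP and inhibitor in kit buffer for 20 min at 30 °C. SPA beads added and shaken 1 h at room temperature, settled 30 min, radioactivity counted.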

Mus musculus [3] = test: Emetogenic potential in surrogate emesis CD1 mouse model assessed as effect on xyclacine/ketamine-induced loss of righting reflex at 1 mg/kg, sc; type: ADME, organism-based; set-up: dose 1 mg/kg, route subcutaneous; details: in vivo
In short: (§2)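 Male CD1 mice (25–30 g) anesthetized ip with xylazine 10 mg/kg plus ketamine 100 mg/kg. Test agent or vehicle given sc 15 min later in 60% PEG/saline (0.1 mL/10 g). Duration of anesthesia is timed to return of righting reflex. Mean ± SEM, n = 10–19 per group, ANOVA with Dunnett post hoc test.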

[4] = target: T1, High affinity 3',5'-cyclic-AMP phosphodiesterase 7A (Homo sapiens, UniProt Q13946); test: Inhibition of human recombinant PDE7A1 assessed as inhibition of hydrolysis of [3H]cAMP at 10 uM after 20 mins by scintillation proximity assay
T1 sequence (Q13946 whole entry): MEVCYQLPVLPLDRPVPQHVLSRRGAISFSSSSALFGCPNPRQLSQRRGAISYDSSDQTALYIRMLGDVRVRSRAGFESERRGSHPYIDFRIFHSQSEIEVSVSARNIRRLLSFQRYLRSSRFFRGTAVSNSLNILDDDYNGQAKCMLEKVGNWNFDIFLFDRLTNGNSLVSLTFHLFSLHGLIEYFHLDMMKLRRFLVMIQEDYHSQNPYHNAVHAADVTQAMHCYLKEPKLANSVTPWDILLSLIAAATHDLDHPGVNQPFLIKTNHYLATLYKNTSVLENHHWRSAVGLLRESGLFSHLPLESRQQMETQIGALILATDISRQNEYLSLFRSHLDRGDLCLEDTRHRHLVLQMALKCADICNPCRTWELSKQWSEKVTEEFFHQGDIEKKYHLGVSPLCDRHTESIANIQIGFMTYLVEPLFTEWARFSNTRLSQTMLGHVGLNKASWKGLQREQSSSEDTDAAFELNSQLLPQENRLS
In short: as §1

Microglia = test: Inhibition of LPS-induced NO production in rat microglia treated for 1 hr at 10 uM before LPS challenge measured after 24 hrs by Griess assay; type: functional
In short: (§3)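 After 2 days, cells were pretreated with compound (10 μM), then LPS (10 μg/mL) was added for 24 h. Nitrite in the supernatant was measured by Griess reagent (15 min, room temperature, absorbance 492/540 nm). Mean ± SD of three experiments.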

[5] = target: cAMP and cAMP-inhibited cGMP 3',5'-cyclic phosphodiesterase 10A (Homo sapiens) (UniProt Q9Y233); test: Inhibition of human recombinant PDE10A assessed at 10 uM after 20 mins by scintillation proximity assay
Chain of cAMP and cAMP-inhibited cGMP 3',5'-cyclic phosphodiesterase 10A (Homo sapiens) (Q9Y233 whole entry): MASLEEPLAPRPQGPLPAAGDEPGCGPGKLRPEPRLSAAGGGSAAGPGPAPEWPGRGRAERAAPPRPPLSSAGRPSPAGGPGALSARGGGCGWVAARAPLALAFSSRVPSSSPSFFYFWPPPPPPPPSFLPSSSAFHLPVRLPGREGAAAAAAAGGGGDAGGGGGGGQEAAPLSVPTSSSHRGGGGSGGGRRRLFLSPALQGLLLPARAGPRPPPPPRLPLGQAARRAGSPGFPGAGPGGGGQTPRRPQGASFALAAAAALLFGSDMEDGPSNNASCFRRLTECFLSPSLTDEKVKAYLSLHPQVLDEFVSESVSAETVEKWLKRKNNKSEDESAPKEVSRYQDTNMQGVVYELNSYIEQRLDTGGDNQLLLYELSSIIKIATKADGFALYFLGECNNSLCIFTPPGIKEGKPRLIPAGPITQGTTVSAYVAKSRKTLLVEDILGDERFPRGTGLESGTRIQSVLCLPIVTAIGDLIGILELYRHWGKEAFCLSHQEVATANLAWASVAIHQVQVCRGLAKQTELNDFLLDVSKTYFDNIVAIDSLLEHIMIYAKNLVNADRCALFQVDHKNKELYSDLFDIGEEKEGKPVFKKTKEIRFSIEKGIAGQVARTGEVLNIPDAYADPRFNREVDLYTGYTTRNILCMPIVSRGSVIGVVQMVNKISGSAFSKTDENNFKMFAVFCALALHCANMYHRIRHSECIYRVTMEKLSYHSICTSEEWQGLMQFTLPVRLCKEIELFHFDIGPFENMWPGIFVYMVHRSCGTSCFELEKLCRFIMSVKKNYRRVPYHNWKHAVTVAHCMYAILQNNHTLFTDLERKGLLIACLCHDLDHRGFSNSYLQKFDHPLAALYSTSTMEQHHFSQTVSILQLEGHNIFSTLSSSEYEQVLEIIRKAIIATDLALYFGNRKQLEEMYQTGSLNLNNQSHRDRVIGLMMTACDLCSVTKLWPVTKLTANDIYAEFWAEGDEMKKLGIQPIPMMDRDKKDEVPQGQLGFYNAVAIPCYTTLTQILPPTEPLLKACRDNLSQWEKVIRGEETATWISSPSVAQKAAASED

[6] = target: High affinity cGMP-specific 3',5'-cyclic phosphodiesterase 9A (Homo sapiens) (UniProt O76083); test: Inhibition of human recombinant PDE9A assessed at 10 uM after 60 mins by IMAP fluorescence polarization assay
In short: (§4)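 Fluorescence polarization IMAP assay. PDE1 at 2 U and PDE9 at 0.05 U, incubated with 1 nM fluorescein-cAMP (or fluorescein-cGMP for PDE5) plus inhibitor for 60 min at ambient temperature. Stopped with IMAP binding reagent, stood 1 h, FP ratio read. IC50 from a sigmoidal fit of FP versus log concentration. Means ± SD of two experiments with duplicates.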

Astrocyte [7] = test: Inhibition of LPS-induced NO production in rat astrocytes treated for 1 hr at 10 uM before LPS challenge measured after 24 hrs by Griess assay; type: functional, cell-based
In short: as §3

[8] = target: cGMP-specific 3',5'-cyclic phosphodiesterase (Homo sapiens) (UniProt O76074); test: Inhibition of human recombinant PDE5A assessed at 10 uM after 60 mins by IMAP fluorescence polarization assay
In short: as §4

SH-SY5Y [9] = test: Cytoprotective activity against 6-OHDA-induced death of human SH-SY5Y cells pretreated for 1 hr at 10 uM measured 16 hrs post 6-OHDA challenge by MTT assay; type: functional, cell-based
In short: (§5)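 Human neuroblastoma SH-SY5Y grown in F12/EMEM with 2 mM glutamine, 1% nonessential amino acids and 15% FBS at 37 °C, 5% CO2. Semiconfluent cells pretreated 1 h with compound, then 6-OHDA (35 μM) added for 16 h. Viability by MTT (0.5 mg/mL, 4 h), SDS/HCl solubilisation, absorbance 595 nm. Mean ± SD of three experiments.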

Mus musculus [10] = test: Emetogenic potential in surrogate emesis CD1 mouse model assessed as effect on xyclacine/ketamine-induced loss of righting reflex at 2.5 to 10 mg/kg, sc; type: ADME, organism-based; set-up: dose 2.5-10 mg/kg, route subcutaneous; details: in vivo
In short: as §2

[11] = target: High affinity cAMP-specific and IBMX-insensitive 3',5'-cyclic phosphodiesterase 8A (Homo sapiens) (UniProt O60658); test: Inhibition of PDE8A (unknown origin) at 10 uM
In short: as §1

[12] = target: T2, 3',5'-cyclic-AMP phosphodiesterase 4D (Homo sapiens, UniProt Q08499); test: Inhibition of human recombinant PDE4D3 assessed at 10 uM after 60 mins by IMAP fluorescence polarization assay
T2 sequence (Q08499 whole entry): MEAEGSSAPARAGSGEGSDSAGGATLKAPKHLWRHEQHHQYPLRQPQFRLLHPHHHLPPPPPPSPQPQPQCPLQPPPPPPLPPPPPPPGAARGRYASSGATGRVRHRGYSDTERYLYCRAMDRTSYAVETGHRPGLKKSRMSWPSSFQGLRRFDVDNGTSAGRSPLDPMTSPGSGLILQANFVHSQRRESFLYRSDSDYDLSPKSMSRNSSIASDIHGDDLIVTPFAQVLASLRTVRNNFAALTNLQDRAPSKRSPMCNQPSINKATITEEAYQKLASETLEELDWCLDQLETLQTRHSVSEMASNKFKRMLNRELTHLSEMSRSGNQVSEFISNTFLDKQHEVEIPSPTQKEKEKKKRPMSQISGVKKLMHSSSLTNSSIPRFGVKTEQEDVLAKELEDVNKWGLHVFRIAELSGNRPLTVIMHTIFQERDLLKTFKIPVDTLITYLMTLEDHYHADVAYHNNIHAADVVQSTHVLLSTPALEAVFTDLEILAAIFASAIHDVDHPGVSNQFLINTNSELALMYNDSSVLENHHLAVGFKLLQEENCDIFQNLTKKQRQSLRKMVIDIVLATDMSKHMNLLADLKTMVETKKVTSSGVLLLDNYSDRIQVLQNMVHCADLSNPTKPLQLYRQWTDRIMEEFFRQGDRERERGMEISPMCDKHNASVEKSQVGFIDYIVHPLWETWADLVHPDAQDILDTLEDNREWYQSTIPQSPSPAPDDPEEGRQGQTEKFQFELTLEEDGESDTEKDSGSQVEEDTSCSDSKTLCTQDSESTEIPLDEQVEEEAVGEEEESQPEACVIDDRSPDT

Phosphodiesterase 7 = Phosphodiesterase 7 (Homo sapiens, UniProt Q13946+Q9NP56); test: Inhibition of PDE7 in human SH-SY5Y cells assessed as increase in CREB phosphorylation at 10 uM by Western blot analysis
Chain of Phosphodiesterase 7 (Q13946 whole entry, looked up): as the sequence (Q13946 whole entry) above
Chain of Phosphodiesterase 7 (Q9NP56 whole entry, looked up): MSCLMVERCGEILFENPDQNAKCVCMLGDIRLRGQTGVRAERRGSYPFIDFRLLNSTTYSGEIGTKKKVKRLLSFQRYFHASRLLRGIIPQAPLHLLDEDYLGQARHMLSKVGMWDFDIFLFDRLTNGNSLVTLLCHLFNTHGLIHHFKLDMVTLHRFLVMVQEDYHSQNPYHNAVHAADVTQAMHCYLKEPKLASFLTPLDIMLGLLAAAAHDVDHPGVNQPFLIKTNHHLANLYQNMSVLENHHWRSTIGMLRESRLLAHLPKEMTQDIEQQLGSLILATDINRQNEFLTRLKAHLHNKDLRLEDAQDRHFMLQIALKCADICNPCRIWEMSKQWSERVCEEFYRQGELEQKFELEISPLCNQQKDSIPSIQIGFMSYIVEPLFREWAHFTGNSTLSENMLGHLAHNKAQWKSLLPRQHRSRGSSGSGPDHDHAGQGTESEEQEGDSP

[13] = target: Dual specificity calcium/calmodulin-dependent 3',5'-cyclic nucleotide phosphodiesterase 1A (Homo sapiens) (UniProt P54750); test: Inhibition of human recombinant PDE1A assessed at 10 uM after 60 mins by IMAP fluorescence polarization assay
In short: as §4

[14] = target: T3, 3',5'-cyclic-AMP phosphodiesterase 7B (Homo sapiens, UniProt Q9NP56); test: Inhibition of human recombinant PDE7B assessed as inhibition of hydrolysis of [3H]cAMP after 20 mins by scintillation proximity assay
T3 sequence (Q9NP56 whole entry): as the sequence (Q9NP56 whole entry, looked up) above
In short: as §1

[15] = target: T1, High affinity 3',5'-cyclic-AMP phosphodiesterase 7A; test: Inhibition of human recombinant PDE7A1 assessed as inhibition of hydrolysis of [3H]cAMP after 20 mins by scintillation proximity assay
In short: as §1

SH-SY5Y [16] = test: Cytoprotective activity against 6-OHDA-induced death of human SH-SY5Y cells pretreated for 1 hr at 30 uM measured 16 hrs post 6-OHDA challenge by MTT assay; type: functional, cell-based; details: 10 uM, in the assay text read “10 uM” for “30 uM”
In short: as §5

[17] = target: T4, 3',5'-cyclic-AMP phosphodiesterase 4B (Homo sapiens, UniProt Q07343); test: Inhibition of human recombinant PDE4B2 assessed at 10 uM after 60 mins by IMAP fluorescence polarization assay
T4 sequence (Q07343 whole entry): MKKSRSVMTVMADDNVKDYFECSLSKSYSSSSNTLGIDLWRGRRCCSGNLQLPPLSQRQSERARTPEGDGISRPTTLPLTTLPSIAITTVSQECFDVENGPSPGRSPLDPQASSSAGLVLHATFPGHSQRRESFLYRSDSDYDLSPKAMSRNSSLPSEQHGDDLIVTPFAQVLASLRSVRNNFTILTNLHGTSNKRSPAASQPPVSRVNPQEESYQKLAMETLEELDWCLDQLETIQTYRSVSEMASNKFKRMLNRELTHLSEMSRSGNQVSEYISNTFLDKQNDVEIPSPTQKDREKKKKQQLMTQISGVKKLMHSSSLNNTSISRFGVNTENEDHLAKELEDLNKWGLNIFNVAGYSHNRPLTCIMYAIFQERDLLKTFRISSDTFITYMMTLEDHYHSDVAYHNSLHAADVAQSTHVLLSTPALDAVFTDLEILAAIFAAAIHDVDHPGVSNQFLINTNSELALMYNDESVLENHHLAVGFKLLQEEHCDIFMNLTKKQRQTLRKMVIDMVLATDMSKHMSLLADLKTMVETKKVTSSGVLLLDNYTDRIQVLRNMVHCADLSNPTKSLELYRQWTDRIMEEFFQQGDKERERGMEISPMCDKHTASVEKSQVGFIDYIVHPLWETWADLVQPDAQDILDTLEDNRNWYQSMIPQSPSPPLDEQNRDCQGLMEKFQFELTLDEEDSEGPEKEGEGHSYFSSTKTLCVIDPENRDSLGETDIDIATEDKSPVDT

[18] = target: T3, 3',5'-cyclic-AMP phosphodiesterase 7B; test: Inhibition of human recombinant PDE7B assessed as inhibition of hydrolysis of [3H]cAMP at 10 uM after 20 mins by scintillation proximity assay
In short: as §1

[19] = target: T2, 3',5'-cyclic-AMP phosphodiesterase 4D; test: Inhibition of human recombinant PDE4D3 assessed after 60 mins by IMAP fluorescence polarization assay
[20] = target: T4, 3',5'-cyclic-AMP phosphodiesterase 4B; test: Inhibition of human recombinant PDE4B2 assessed after 60 mins by IMAP fluorescence polarization assay
Mus musculus [21] = test: Emetogenic potential in surrogate emesis CD1 mouse model assessed as effect on xyclacine/ketamine-induced loss of righting reflex at 5 mg/kg, sc; type: ADME, organism-based; set-up: dose 5 mg/kg, route subcutaneous; details: in vivo
In short: as §2

Astrocyte [22] = test: Inhibition of LPS-induced NO production in rat astrocytes; type: functional, cell-based

Structure (SMILES)	inhibition [2] [%]	Activity (Mus musculus [3])	inhibition [4] [%]	inhibition (Microglia)	inhibition [5] [%]	inhibition [6] [%]	inhibition (Astrocyte [7])	inhibition [8] [%]	Activity (SH-SY5Y [9])	inhibition [11] [%]	inhibition [12] [%]	Activity (Phosphodiesterase 7)	inhibition [13] [%]	IC50 [14] [nM]	IC50 [15] [nM]	inhibition [17] [%]	inhibition [18] [%]	further results
COc1ccc(C2CNC(=O)C2)cc1OC1CCCC1 (configuration not stated) [ROLIPRAM]	9.42	Toxic	3.1															Activity (Mus musculus [1]): Toxic
Nc1ccc(Sc2ccc(Cl)cc2[N+](=O)[O-])cc1	37		81	Active	57.5	7	Active	28	Active	1.2	7	inactive	36	3000	370	4	82	Activity (Mus musculus [10]): Non-toxic; Activity (SH-SY5Y [16]): Active
O=[N+]([O-])c1ccc(Sc2ccncc2)c(Cl)c1	27		85	Active	29.4	1	Active	21	Active	2.4	65	inactive	39	600	180	69	94	IC50 [19]: 7.3 µM; IC50 [20]: 6.6 µM
O=C(Nc1c(Cl)cncc1Cl)c1ccc(OC(F)F)c(OCC2CC2)c1 [ROFLUMILAST]		Toxic																Activity (Mus musculus [21]): Toxic
O=[N+]([O-])c1ccc(Sc2ccccn2)c(Cl)c1	44		69	Active			Active		Active		24				1290	35	39	inhibition (Astrocyte [22]): Active

— ChEMBL document CHEMBL3352280, “Modulation of cAMP-specific PDE without emetogenic activity: new sulfide-like PDE7 inhibitors” (J Med Chem, 2014)
